Measured values: ChEMBL document CHEMBL1123149, “Synthesis and antineoplastic evaluations of 5,8-bis[(aminoalkyl)amino]-1-azaanthracene-9,10-diones” (1985)
Values after ≈ are worked out from the molar mass of the structure shown. Active and inactive are the calls of the source. The rule behind the calls is not given here.

What was measured:
L1210 = test: In vitro growth inhibitory effect against L1210 murine leukemia cells was determined; assay type: functional; details: Mus musculus, read-out: ID50 (the source's name)
Procedure, shortened: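 L1210 cells, 10^5 cells/tube in 4 mL, exposed continuously 96 h to drug added in Me2SO (≤40 μL per culture) at final 0.01, 0.1 and 10 μg/mL, triplicate.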

Mus musculus [1] = test: Activity against L1210 leukemia cells was studied in mice at 15 mg/kg and determined as MST(treated)/MST(control) x100; assay type: functional
Mus musculus [2] = test: Activity against L1210 leukemia cells was studied in mice at 30 mg/kg and determined as MST(treated)/MST(control) x100; assay type: functional
Mus musculus [3] = test: Activity against L1210 leukemia cells was studied in mice at 100 mg/kg and determined as MST(treated)/MST(control) x100; Toxic; assay type: functional, organism-based; design: dose 100 mg/kg
Mus musculus [4] = test: Activity against L1210 leukemia cells was studied in mice at 100 mg/kg and determined as MST(treated)/MST(control) x100; Inactive; assay type: functional, organism-based; design: dose 100 mg/kg
Mus musculus [5] = test: Activity against L1210 leukemia cells was studied in mice at 25 mg/kg and determined as MST(treated)/MST(control) x100; assay type: functional
Mus musculus [6] = test: Activity against L1210 leukemia cells was studied in mice at 50 mg/kg and determined as MST(treated)/MST(control) x100; assay type: functional

Row | Structure (SMILES) | IC50 (L1210) [µg/mL] | also measured
1 | CN(C)CCCNc1ccc(NCCCN(C)C)c2c1C(=O)c1cccnc1C2=O | 1.7 (≈ 4.15 µM) | 
2 | CN(C)CCNc1ccc(NCCN(C)C)c2c1C(=O)c1ccccc1C2=O | 0.08 (≈ 0.21 µM) | T/C (Mus musculus [1]): 117%; T/C (Mus musculus [2]): 150%
3 | CCN(CC)CCNc1ccc(NCCN(CC)CC)c2c1C(=O)c1cccnc1C2=O | 2.4 (≈ 5.48 µM) | T/C (Mus musculus [3]): Toxic
4 | O=C1c2cccnc2C(=O)c2c(O)ccc(O)c21 | 0.18 (≈ 0.746 µM) | T/C (Mus musculus [4]): inactive
5 | CCN(CC)CCNc1ccc(NCCN(CC)CC)c2c1C(=O)c1ccccc1C2=O | 0.3 (≈ 0.687 µM) | 
6 | CC(=O)NCCNc1ccc(NCCNC(C)=O)c2c1C(=O)c1cccnc1C2=O | > 10 | 
7 | CN(C)CCNc1ccc(NCCN(C)C)c2c1C(=O)c1cccnc1C2=O | 0.16 (≈ 0.419 µM) | T/C (Mus musculus [5]): 120%; T/C (Mus musculus [6]): 130%
